From article PMC6661244 (Investigative Radiology, 2019)
Entries after “also recorded” stand apart in the source; their conditions may differ.

How the values were obtained:
Viscosity = type: physicochemical; settings: 0.5 M
Summary of the method: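 Cone-and-plate rotational rheometry (60 mm, 2° cone) on a 0.5 M solution at 37°C. Shear rate was recorded at applied stresses of 1–5 Pa, and viscosity was taken from the slope of stress versus shear rate.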

[1] = Nuclear magnetic relaxation dispersion; type: physicochemical
[2] = tested on: hepatic colorectal metastases; settings: rats, 0.1 mmol Gd/kg intravenously, 9.4 T, compared with gadobutrol; cited from earlier work
[3] = Metabolism: HPLC analysis of plasma and urine samples; type: in vivo; settings: Beagle dogs, 0.2 mmol Gd/kg IV
Summary of the method: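 Urine and plasma from Beagle dogs given a 153Gd-labelled test compound (0.2 mmol Gd/kg IV) were analysed by radio-HPLC. Separation used a C18 column at 4°C, with detection by a flow scintillation analyser.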

[4] = type: physicochemical; settings: 2.5 mM GBCA and ZnCl2, phosphate buffer pH 7, 335 mM, 37°C, 0.47 T, up to 5 days
Osmolality = type: physicochemical; settings: 0.5-M solution; Guerbet measurements
Summary of the method: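 Vapour-pressure osmometry on a 0.5 M solution, triplicate readings. The osmometer was calibrated before each use with 100, 290 and 1000 mOsm/kg H2O standards.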

Structure (SMILES)	Viscosity at 37°C (Viscosity)	Relaxivity r1 at 37°C ([1]; 3 T, in human serum, extrapolated from NMRD profiles)	r1 relaxivity (NMRD profile) ([1]; 300 MHz, ie, 7 T field, water, 37°C)	Lesion enhancement [2]	Metabolites in plasma and urine samples (HPLC) [3]	r1(t)/r1(t0) ratio over time in the presence of Zn^2+ and phosphate [4]	Osmolality at 37°C at marketed concentration (Osmolality)
O=C(CCC(C(=O)[O-])N1CCN(C(CCC(=O)NCC(O)CO)C(=O)[O-])Cc2cccc(n2)CN(C(CCC(=O)NCC(O)CO)C(=O)[O-])CC1)NCC(O)CO.[Gd+3] (centres unmarked) [Gadopiclenol, gadolinium chelate of 2,2′,2″-(3,6,9-triaza-1(2,6)-pyridinacyclodecaphane-3,6,9-triyl)tris(5-((2,3-dihydroxypropyl)amino)-5-oxopentanoic acid)]	7.6 mPa·s	11.6 mM⁻¹ s⁻¹	10.68 mM⁻¹ s⁻¹	significantly better lesions enhancement	No metabolites were found; also recorded: only unchanged gadopiclenol	remained constant	843 mOsm/kg H2O
CNC[C@H](O)[C@@H](O)[C@H](O)[C@H](O)CO.O=C([O-])CN1CCN(CC(=O)[O-])CCN(CC(=O)O)CCN(CC(=O)[O-])CC1.[Gd+3] [Gadoterate (Meglumine Salt), reference compound]	–	–	–	–	–	remained constant	–
